Measured values published in ChEMBL document CHEMBL3352115, “Discovery of APD334: Design of a Clinical Stage Functional Antagonist of the Sphingosine-1-phosphate-1 Receptor” (ACS Med Chem Lett, 2014).
Activity calls are given as the source filed them. The rule behind the calls is not given here.

Assays:
[1] = tested on: Rhesus monkey; assay: Reduction in peripheral lymphocyte count in orally dosed monkey measured after 24 hrs; format: ADME, organism-based; details: Macaca mulatta
[2] = Protein binding in human plasma; format: ADME, cell-free; details: read-out: PPB (converted)
[3] = Drug level in Sprague-Dawley rat brain at 14.5 ug/hr/kg dosed as constant infusion measured after 48 hrs; format: ADME, organism-based; details: iv, read-out: Drug uptake
Method in brief: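 Male Sprague–Dawley rats given constant infusion at 14.5 μg/h/kg for 48 h; brain and plasma concentrations measured at 48 h.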

[4] = Ratio of drug level in brain to plasma of Sprague-Dawley rat at 14.5 ug/hr/kg dosed as constant infusion measured after 48 hrs; format: ADME, organism-based; details: iv, read-out: BPR
Method in brief: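 Male Sprague–Dawley rats given 48 h constant infusion at 14.5 μg/h/kg; brain and plasma concentrations measured at 48 h to give B/P ratio.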

[5] = tested on: Mus musculus; assay: Prevention of onset and severity of disease in C57Bl/6 mouse experimental autoimmune encephalomyelitis model of multiple sclerosis at 0.3 to 3 mg/kg dosed once daily beginning on day 3 and continued to day 25; format: functional, organism-based
Method in brief: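 Female C57Bl/6 mice immunized with MOG35–55 as autoantigen; oral dosing once daily from day 3 to day 25 in 0.5% methylcellulose vehicle; clinical scores followed beyond end of dosing.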

[6] = tested on: Mus musculus; assay: Reduction in inflammatory foci in C57Bl/6 mouse experimental autoimmune encephalomyelitis model of multiple sclerosis at 3 mg/kg dosed once daily beginning on day 18 and continued to day 37 by immunofluorescent staining method; format: functional, organism-based; design: dose 3 mg/kg
Method in brief: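 Therapeutic EAE in female C57Bl/6 mice, dosing from day 18; spinal cord and brain collected day 37; cerebellum sections immunostained for CD45 and CD3 with DAPI counterstain; inflammatory foci and infiltrating lymphocytes assessed.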

[7] = tested on: Rattus norvegicus; assay: Reduction in ankle diameter in Lewis rat collagen-induced arthritis model at 3 mg/kg, po qd measured on day 17 (reference value: +/- inches); format: functional
Method in brief: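 Female Lewis rats with collagen-induced arthritis, prophylactic daily oral dosing; ankle diameter (inches) and body weight recorded at day 17 end point; mean ± SEM.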

[8] = tested on: Rattus norvegicus; assay: Induction of body weight regain in Lewis rat collagen-induced arthritis model at 3 mg/kg, po qd measured on day 17 (reference value: 160.3 +/- 2.3 g); format: functional
[9] = tested on: Rattus norvegicus; assay: Improvement histological parameters of knee and ankles in Lewis rat collagen-induced arthritis model at 1 mg/kg, po qd measured on day 17; format: functional, organism-based; design: dose 1 mg/kg; details: Ankle/Knee
[10] = target: Cytochrome P450 3A4 (Homo sapiens, UniProt P08684); assay: Inhibition of CYP3A4 (unknown origin); format: ADME
[11] = target: Cytochrome P450 2D6 (Homo sapiens, UniProt P10635); assay: Inhibition of CYP2D6 (unknown origin); format: ADME
[12] = target: Adenosine receptor A3 (Homo sapiens, UniProt P0DMS8); assay: Binding affinity to human adenosine A3 receptor
[13] = Activation of Inward rectifier potassium channel in human atrial myocytes; format: cell-based; details: Cardiac atrium
Method in brief: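 In vitro activation of the inward-rectifying potassium channel (IKACh) in human atrial myocytes, run alongside S1P as reference agonist; potency expressed as EC50.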

[14] = target: Voltage-gated inwardly rectifying potassium channel KCNH2 (Homo sapiens, UniProt Q12809); assay: Inhibition of human ERG by patch clamp assay
[15] = tested on: Canis familiaris; assay: Effect on body temperature in telemeterized dog up to 40 mg/kg; format: ADME, organism-based, Canis lupus familiaris; design: dose 40 mg/kg; details: in vivo
Method in brief: (§1)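 Telemeterized dogs dosed at levels up to 40 mg/kg; pulse pressure, heart rate, body temperature and ECG parameters monitored.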

[16] = tested on: Canis familiaris; assay: Effect on ECG parameters in telemeterized dog up to 40 mg/kg; format: ADME, organism-based, Canis lupus familiaris; design: dose 40 mg/kg; details: in vivo; method in brief: as §1
[17] = tested on: Rattus norvegicus; assay: Effect on neurobehaviour in Sprague-Dawley rat up to 350 mg/kg; format: ADME, organism-based; design: dose 350 mg/kg; details: in vivo
Method in brief: (§2)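 CNS (neurobehavioral) and respiratory safety studies in SD rats, doses up to 350 mg/kg.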

[18] = tested on: Rattus norvegicus; assay: Effect on respiratory function in Sprague-Dawley rat up to 350 mg/kg; format: ADME, organism-based; design: dose 350 mg/kg; details: in vivo; method in brief: as §2
[19] = Cmax in Sprague-Dawley rat at 1000 mg/kg; format: ADME, organism-based; design: dose 1000 mg/kg; details: in vivo
Method in brief: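 Sprague–Dawley rats dosed at 300 and 1000 mg/kg in a separate dose-proportionality exposure study; Cmax determined.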

[20] = tested on: Rattus norvegicus; assay: Effect on liver function in Sprague-Dawley rat at 30 to 1000 mg/kg; format: ADME, organism-based; design: dose 30-1000 mg/kg; details: in vivo
[21] = target: T1, Sphingosine 1-phosphate receptor 1 (Homo sapiens, UniProt P21453); assay: Agonist activity at human S1P1 receptor assessed as cAMP accumulation by HTRF assay; format: functional
Method in brief: (§3)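 HTRF cyclase (cAMP) functional assay at S1P1 of each species; EC50 taken as mean of three or more replicates; efficacy given as % agonism relative to S1P.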

[22] = Cmax in rat at 1 mg/kg equivalent, po; format: ADME, organism-based; design: dose 1 mg/kg, route oral; details: in vivo
Method in brief: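 SD rat given L-arginine salt orally as a solution in sterile water, 1.0 mg/kg free-acid equivalent; Cmax measured.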

[23] = target: Sphingosine 1-phosphate receptor 1 (Rattus norvegicus, UniProt P48303); assay: Agonist activity at rat S1P1 receptor assessed as cAMP accumulation by HTRF assay; format: functional; method in brief: as §3
[24] = target: Sphingosine 1-phosphate receptor 1 (Rattus norvegicus) (UniProt P48303); assay: Agonist activity at rat S1P1 receptor assessed as cAMP accumulation by HTRF assay relative to S1P; format: functional; method in brief: as §3
[25] = target: Sphingosine-1-phosphate receptor 1 (Canis lupus familiaris) (UniProt W5VNF7); assay: Agonist activity at dog S1P1 receptor assessed as cAMP accumulation by HTRF assay relative to S1P; format: functional; method in brief: as §3
[26] = target: Sphingosine 1-phosphate receptor 1 (Macaca mulatta, UniProt H9EUW9); assay: Agonist activity at monkey S1P1 receptor assessed as cAMP accumulation by HTRF assay; format: functional; method in brief: as §3
[27] = target: Sphingosine 1-phosphate receptor 1 (Macaca mulatta) (UniProt H9EUW9); assay: Agonist activity at monkey S1P1 receptor assessed as cAMP accumulation by HTRF assay relative to S1P; format: functional; method in brief: as §3
[28] = target: T1, Sphingosine 1-phosphate receptor 1; assay: Agonist activity at human S1P1 receptor by beta-arrestin recruitment assay relative to S1P
[29] = Systemic clearance in rat at 1 mg/kg, iv; format: ADME, organism-based; design: dose 1 mg/kg, route intravenous; details: in vivo
[30] = tested on: Rattus norvegicus; assay: Systemic clearance in rat at 1 mg/kg, iv relative to liver blood flow; format: ADME, organism-based; design: dose 1 mg/kg, route intravenous; details: in vivo
[31] = tested on: Rhesus monkey; assay: Systemic clearance in monkey at 1 mg/kg, iv relative to liver blood flow; format: ADME, organism-based, Macaca mulatta; design: dose 1 mg/kg, route intravenous; details: in vivo
[32] = Volume of distribution at steady state in mouse at 1 mg/kg, iv; format: ADME, organism-based; design: dose 1 mg/kg, route intravenous; details: in vivo, read-out: Vdss
[33] = Cmax in mouse at 1 mg/kg, iv or 1 mg/kg, po; format: ADME, organism-based; details: in vivo
Method in brief: (§4)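 Preclinical iv/po PK; amorphous free acid dosed orally as a suspension in 0.5% methyl cellulose; clearance and Vss from intravenous administration.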

[34] = Cmax in dog at 1 mg/kg, iv or 3 mg/kg, po; format: ADME, organism-based, Canis lupus familiaris; details: in vivo; method in brief: as §4
[35] = Tmax in dog at 1 mg/kg, iv or 3 mg/kg, po; format: ADME, organism-based, Canis lupus familiaris; details: in vivo
[36] = AUC (0 to infinity) in dog at 1 mg/kg, iv or 3 mg/kg, po; format: ADME, organism-based, Canis lupus familiaris; details: plasma; method in brief: as §4
[37] = Elimination half life in rat at 1 mg/kg, po; format: ADME, organism-based; design: dose 1 mg/kg, route oral; details: in vivo, read-out: beta t1/2 (converted); method in brief: as §4
[38] = Elimination half life in monkey at 3 mg/kg, po; format: ADME, organism-based, Macaca mulatta; design: dose 3 mg/kg, route oral; details: rhesus monkey, in vivo, read-out: beta t1/2 (converted); method in brief: as §4
[39] = Oral bioavailability in rat at 1 mg/kg; format: ADME, organism-based; details: in vivo

T1 sequence (P21453 whole entry): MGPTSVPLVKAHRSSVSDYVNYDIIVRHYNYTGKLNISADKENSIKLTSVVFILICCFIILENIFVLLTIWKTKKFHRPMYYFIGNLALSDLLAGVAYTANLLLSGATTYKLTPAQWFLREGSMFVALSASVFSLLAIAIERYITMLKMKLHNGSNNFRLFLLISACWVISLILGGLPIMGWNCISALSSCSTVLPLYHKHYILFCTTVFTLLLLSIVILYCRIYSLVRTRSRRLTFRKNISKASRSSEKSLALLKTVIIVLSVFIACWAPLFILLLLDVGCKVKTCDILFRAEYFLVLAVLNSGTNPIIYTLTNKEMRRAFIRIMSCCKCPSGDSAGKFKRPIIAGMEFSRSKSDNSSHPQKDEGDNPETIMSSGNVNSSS
Chain of Adenosine receptor A3 (P0DMS8 whole entry): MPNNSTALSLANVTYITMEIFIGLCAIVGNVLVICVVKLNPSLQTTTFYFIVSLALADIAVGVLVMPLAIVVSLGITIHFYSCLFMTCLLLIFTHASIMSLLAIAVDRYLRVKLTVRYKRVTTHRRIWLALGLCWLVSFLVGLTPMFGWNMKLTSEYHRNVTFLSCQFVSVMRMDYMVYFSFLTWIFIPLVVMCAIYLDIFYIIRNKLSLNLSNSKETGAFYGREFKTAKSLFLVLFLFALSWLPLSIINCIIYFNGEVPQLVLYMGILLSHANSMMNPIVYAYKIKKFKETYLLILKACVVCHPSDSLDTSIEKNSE
Chain of Voltage-gated inwardly rectifying potassium channel KCNH2 (Q12809 whole entry): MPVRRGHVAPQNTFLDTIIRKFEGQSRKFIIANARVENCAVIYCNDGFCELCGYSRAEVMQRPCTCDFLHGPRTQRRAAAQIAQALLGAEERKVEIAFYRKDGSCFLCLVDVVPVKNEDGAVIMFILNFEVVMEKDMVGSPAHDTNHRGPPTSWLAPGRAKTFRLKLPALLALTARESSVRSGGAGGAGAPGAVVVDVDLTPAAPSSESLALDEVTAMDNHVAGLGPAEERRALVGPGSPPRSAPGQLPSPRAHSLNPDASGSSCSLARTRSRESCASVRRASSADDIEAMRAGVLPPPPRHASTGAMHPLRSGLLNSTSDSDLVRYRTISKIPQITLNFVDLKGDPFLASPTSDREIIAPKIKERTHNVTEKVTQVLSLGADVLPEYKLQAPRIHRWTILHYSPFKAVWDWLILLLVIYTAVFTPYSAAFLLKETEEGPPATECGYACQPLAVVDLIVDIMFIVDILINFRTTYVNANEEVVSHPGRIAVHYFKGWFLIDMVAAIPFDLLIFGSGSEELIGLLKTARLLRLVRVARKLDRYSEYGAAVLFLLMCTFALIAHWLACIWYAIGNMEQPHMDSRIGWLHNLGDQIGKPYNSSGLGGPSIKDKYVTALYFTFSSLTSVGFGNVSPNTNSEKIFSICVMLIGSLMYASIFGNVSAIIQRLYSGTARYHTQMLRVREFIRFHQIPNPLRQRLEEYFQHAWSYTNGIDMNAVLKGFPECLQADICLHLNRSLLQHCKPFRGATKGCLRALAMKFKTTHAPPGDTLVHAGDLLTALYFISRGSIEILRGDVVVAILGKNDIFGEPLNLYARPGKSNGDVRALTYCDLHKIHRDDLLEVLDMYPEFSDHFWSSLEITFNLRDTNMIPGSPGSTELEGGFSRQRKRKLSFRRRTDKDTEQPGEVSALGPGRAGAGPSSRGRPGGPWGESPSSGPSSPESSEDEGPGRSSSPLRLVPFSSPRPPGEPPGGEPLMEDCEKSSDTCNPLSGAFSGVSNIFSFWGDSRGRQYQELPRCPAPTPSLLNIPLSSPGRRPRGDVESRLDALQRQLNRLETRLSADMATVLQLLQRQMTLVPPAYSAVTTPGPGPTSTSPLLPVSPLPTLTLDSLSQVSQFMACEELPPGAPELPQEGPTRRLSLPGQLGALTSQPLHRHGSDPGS
Chain of Sphingosine 1-phosphate receptor 1 (Macaca mulatta, UniProt H9EUW9) (H9EUW9 whole entry): as the sequence (P21453 whole entry) above, with P3S, H12L, I37T, K41R, S189P, I241M, E365D counted along it
Chain of Sphingosine 1-phosphate receptor 1 (Macaca mulatta) (H9EUW9 as listed by the source): as the sequence (P21453 whole entry) above, with P3S, H12L, I37T, K41R, S189P, I241M, E365D counted along it
Chain of Cytochrome P450 2D6 (P10635 whole entry): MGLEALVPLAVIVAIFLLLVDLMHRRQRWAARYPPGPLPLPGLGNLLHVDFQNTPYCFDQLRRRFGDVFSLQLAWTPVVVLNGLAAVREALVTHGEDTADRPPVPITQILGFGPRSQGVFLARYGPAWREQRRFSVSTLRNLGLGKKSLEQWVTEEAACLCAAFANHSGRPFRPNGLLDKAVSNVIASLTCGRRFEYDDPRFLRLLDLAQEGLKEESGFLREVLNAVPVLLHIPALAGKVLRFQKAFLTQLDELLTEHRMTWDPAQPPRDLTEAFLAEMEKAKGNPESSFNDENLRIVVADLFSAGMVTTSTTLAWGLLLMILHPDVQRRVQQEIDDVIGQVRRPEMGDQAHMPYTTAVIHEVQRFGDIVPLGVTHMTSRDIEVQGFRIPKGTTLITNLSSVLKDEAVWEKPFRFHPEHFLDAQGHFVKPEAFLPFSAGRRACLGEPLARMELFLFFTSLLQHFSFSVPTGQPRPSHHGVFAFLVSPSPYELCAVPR
Chain of Sphingosine 1-phosphate receptor 1 (Rattus norvegicus) (P48303 whole entry): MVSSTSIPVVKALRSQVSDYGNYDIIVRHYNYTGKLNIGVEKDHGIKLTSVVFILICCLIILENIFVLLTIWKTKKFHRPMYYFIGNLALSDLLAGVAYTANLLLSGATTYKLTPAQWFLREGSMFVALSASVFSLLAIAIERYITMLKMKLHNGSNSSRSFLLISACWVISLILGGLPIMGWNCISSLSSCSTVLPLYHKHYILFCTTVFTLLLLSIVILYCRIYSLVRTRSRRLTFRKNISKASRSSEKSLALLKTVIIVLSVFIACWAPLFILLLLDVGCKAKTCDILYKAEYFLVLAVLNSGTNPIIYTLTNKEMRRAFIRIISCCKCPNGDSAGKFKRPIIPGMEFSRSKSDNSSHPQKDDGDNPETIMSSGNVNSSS
Chain of Sphingosine 1-phosphate receptor 1 (Rattus norvegicus, UniProt P48303) (P48303 whole entry): as above
Chain of Cytochrome P450 3A4 (P08684 whole entry): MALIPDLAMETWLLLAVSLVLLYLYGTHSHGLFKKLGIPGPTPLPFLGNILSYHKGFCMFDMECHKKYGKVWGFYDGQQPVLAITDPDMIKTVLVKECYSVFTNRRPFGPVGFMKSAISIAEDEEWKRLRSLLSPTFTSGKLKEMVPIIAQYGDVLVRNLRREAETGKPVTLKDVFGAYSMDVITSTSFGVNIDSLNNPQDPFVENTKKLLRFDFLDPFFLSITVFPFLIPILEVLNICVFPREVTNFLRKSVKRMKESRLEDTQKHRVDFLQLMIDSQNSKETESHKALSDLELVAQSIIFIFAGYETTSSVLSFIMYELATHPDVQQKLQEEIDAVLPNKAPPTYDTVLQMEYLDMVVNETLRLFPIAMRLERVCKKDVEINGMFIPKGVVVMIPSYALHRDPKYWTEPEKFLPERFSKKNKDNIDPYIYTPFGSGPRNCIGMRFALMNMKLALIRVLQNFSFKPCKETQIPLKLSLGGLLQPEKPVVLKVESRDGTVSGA
Chain of Sphingosine-1-phosphate receptor 1 (Canis lupus familiaris) (W5VNF7 as listed by the source): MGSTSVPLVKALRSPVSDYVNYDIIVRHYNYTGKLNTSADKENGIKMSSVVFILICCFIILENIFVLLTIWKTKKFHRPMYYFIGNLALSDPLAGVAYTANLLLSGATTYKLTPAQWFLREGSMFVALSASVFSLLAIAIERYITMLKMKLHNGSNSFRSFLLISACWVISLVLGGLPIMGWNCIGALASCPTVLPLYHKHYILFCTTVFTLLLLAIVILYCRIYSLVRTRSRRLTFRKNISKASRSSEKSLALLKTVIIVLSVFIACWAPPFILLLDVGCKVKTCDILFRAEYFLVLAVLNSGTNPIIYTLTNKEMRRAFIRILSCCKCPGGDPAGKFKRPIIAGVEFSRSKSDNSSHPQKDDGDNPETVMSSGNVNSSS

Compound `O=C(O)C[C@H]1CCc2c1[nH]c1ccc(OCc3ccc(C4CCCC4)c(C(F)(F)F)c3)cc21` [ETRASIMOD] has an IC50 [1] of 98 nM, a fraction unbound [2] of 0.022 and a concentration at 48 h [3] of 210 nM. For the same compound, the Kp at 48 h [4] was 1.9, the Activity [5] was “Active” and the Activity [6] was “Active”. The Activity [7] was 0.269 inches, the Activity [8] was 182.3 g and the Activity [9] was “Active”. For the same compound, the IC50 [10] was > 50 µM, the IC50 [11] was > 50 µM and the IC50 [12] was 3.3 µM. The EC50 [13] was 29.9 nM, the IC50 [14] was > 30 µM and the Activity [15] was “Non-toxic”. For the same compound, the Activity [16] was “Non-toxic”, the Activity [17] was “Non-toxic” and the Activity [18] was “Non-toxic”. For the same compound, the Cmax [19] was 183 µM, the Activity [20] was “Non-toxic” and the EC50 [21] was 0.04 nM. It also gave a Cmax [22] of 361 ng/mL, an EC50 [23] of 0.32 nM and an Emax [24] of 99%. For the same compound, the Emax [25] was 87%, the EC50 [26] was 0.32 nM and the Emax [27] was 95%. It also gave an Emax [28] of 110%, a clearance [29] of 2.42 mL/min/kg and a CL [30] of 3.45%. For the same compound, the CL [31] was 2.23%, the Vd [32] was 1.93 L/kg and the Cmax [33] was 780 ng/mL. For the same compound, the Cmax [34] was 3710 ng/mL, the Tmax [35] was 7.33 h and the AUC(0-inf) [36] was 164 µg·h/mL. The half-life [37] was 578 min, the half-life [38] was 382 min and the bioavailability [39] was 54%.
